Experimental data as given in ChEMBL document CHEMBL1148346, “Tiplaxtinin, a novel, orally efficacious inhibitor of plasminogen activator inhibitor-1: design, synthesis, and preclinical characterization” (J Med Chem, 2004).
pIC50: −log10 of the molar value.

Key:
[1] = molecular target: Plasminogen activator inhibitor 1 (Homo sapiens, UniProt P05121); experiment: Inhibition of human plasminogen activator inhibitor-1
Canis familiaris [2] = experiment: Oral efficacy in dog thrombosis model at 3 mg/kg expressed as arterial occlusion; type: functional, Canis lupus familiaris
Procedure, shortened: (§1)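 Anesthetized dogs dosed orally, then an electrolytic injury made in the coronary artery lumen. Occlusion was taken as zero flow, and flow, occlusion time and spontaneous reperfusion were monitored over 4 h. Three dogs per group, mean ± SEM.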

[3] = Cmax after single intravenous bolus of 1 mg/kg in rats; type: ADME, organism-based; set-up: dose 1 mg/kg, route intravenous; details: rat, in vivo
[4] = Half-life after oral dose of compound at 3 mg/kg in dogs; type: ADME, organism-based, Canis lupus familiaris; set-up: dose 3 mg/kg, route oral; details: dog, in vivo
Procedure, shortened: (§2)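 Male beagle dogs given a single oral dose of 3 mg/kg. Plasma sampled, with Cmax and half-life derived and relative bioavailability calculated.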

[5] = AUC after administration at 2000 mg/kg/day in rats; type: ADME, organism-based; details: rat, plasma
[6] = Apparent half-life after single intravenous bolus of 1 mg/kg in rats; type: ADME, organism-based; set-up: dose 1 mg/kg, route intravenous; details: rat, in vivo
[7] = Relative bioavailability after oral dose of compound at 3 mg/kg in dogs; type: ADME, organism-based, Canis lupus familiaris; details: dog, in vivo; procedure, shortened: as §2
Rattus norvegicus [8] = experiment: Oral efficacy in rat thrombosis model at 1 mg/kg expressed as carotid flow reduction; type: functional
Procedure, shortened: (§3)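 Anesthetized, instrumented rats dosed orally before chemical induction of an occlusive carotid artery thrombus. Time to occlusion, carotid flow, patency and thrombus weight compared with vehicle, four rats per group, mean ± SEM.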

[9] = Cmax after oral dose of compound at 3 mg/kg in dogs; type: ADME, organism-based, Canis lupus familiaris; set-up: dose 3 mg/kg, route oral; details: dog, in vivo; procedure, shortened: as §2
[10] = Apparent half-life after single intravenous bolus of 1 mg/kg in dogs; type: ADME, organism-based, Canis lupus familiaris; set-up: dose 1 mg/kg, route intravenous; details: dog, in vivo
Procedure, shortened: (§4)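 Male beagle dogs given a single iv bolus of 1 mg/kg. Plasma sampled, with apparent half-life, Cmax and AUC0-∞ derived.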

Canis familiaris [11] = experiment: Oral efficacy in dog thrombosis model at 3 mg/kg expressed as occlusion time; type: functional, Canis lupus familiaris; procedure, shortened: as §1
[12] = AUC0-24 after repeated oral dose of compound at 1 mg/kg in rats; type: ADME, organism-based; set-up: time < 24 hr, dose 1 mg/kg, route oral; details: rat, plasma
Procedure, shortened: (§5)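 Male SD rats given repeated oral doses of 1 mg/kg. Plasma concentrations measured, with Cmax, half-life and AUC0-24 derived.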

Canis familiaris [13] = experiment: Oral efficacy in dog thrombosis model at 3 mg/kg expressed as spontaneous reperfusion; type: functional, Canis lupus familiaris; procedure, shortened: as §1
[14] = AUC0-infinity after single intravenous bolus of 1 mg/kg in dogs; type: ADME, organism-based, Canis lupus familiaris; set-up: time infinity, dose 1 mg/kg, route intravenous; details: dog, plasma; procedure, shortened: as §4
[15] = Cmax after single intravenous bolus of 1 mg/kg in dogs; type: ADME, organism-based, Canis lupus familiaris; set-up: dose 1 mg/kg, route intravenous; details: dog, in vivo; procedure, shortened: as §4
[16] = AUC0-infinity after single intravenous bolus of 1 mg/kg in rats; type: ADME, organism-based; set-up: time infinity, dose 1 mg/kg, route intravenous; details: rat, plasma
Rattus norvegicus [17] = experiment: Oral efficacy in rat thrombosis model at 1 mg/kg expressed as occlusion time; type: functional; procedure, shortened: as §3
[18] = AUC after administration at 100 mg/kg/day in dogs; type: ADME, organism-based, Canis lupus familiaris; details: dog, plasma
Rattus norvegicus [19] = experiment: Oral efficacy in rat thrombosis model at 1 mg/kg expressed as thrombus weight; type: functional; procedure, shortened: as §3
[20] = Cmax after repeated oral dose of compound at 1 mg/kg in rats; type: ADME, organism-based; set-up: dose 1 mg/kg, route oral; details: rat, in vivo; procedure, shortened: as §5
[21] = Half-life after repeated oral dose of compound at 1 mg/kg in rats; type: ADME, organism-based; set-up: dose 1 mg/kg, route oral; details: rat, in vivo; procedure, shortened: as §5
Rattus norvegicus [22] = experiment: Oral efficacy in rat thrombosis model at 1 mg/kg expressed as arterial occlusion; type: functional; procedure, shortened: as §3
Canis familiaris [23] = experiment: Oral efficacy in dog thrombosis model at 3 mg/kg expressed as coronary flow reduction

Sequence of Plasminogen activator inhibitor 1 (P05121 whole entry): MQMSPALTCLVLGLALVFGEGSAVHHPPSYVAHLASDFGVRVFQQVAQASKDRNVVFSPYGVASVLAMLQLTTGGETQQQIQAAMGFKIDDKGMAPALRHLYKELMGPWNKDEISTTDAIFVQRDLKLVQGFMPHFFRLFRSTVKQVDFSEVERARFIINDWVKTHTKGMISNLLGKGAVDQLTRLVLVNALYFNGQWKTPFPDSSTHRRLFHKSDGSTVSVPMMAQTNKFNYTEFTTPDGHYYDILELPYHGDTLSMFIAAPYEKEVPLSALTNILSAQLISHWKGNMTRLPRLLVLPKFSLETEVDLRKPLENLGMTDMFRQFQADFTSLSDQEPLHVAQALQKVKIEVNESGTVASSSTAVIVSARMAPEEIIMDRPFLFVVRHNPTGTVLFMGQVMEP

Work on CC(C)(C)c1ccc(Cn2cc(C(=O)C(=O)O)c3cc(-c4cccc(C(C)(C)C)c4)ccc32)cc1 yielded a pIC50 [1] of 5.00.
For O=C(O)c1ccc(-n2c(-c3ccccc3)cc3c2CCc2ccccc2-3)cc1O, the pIC50 [1] was 4.89.
O=C(O)C(=O)c1cn(Cc2ccccc2)c2cc(-c3ccc(OC(F)(F)F)cc3)ccc12 showed a pIC50 [1] of 4.77.
COc1cccc(-c2ccc3c(c2)c(C(=O)C(=O)O)cn3Cc2ccc(C(C)(C)C)cc2)c1 gave a pIC50 [1] of 4.68.
O=C(Nc1ccc(Cl)c(Cl)c1)c1ccc(CNc2cc([N+](=O)[O-])ccc2C(=O)O)cc1 gave a pIC50 [1] of 4.89.
With CC(C)(C)c1ccc(Cn2cc(C(=O)C(=O)O)c3cc(-c4ccc(OC(F)(F)F)cc4)ccc32)cc1 the pIC50 [1] was 4.80.
For O=C(O)C(=O)c1cn(Cc2ccccc2)c2cc(-c3ccccc3)ccc12, the pIC50 [1] was 4.59.
For O=C(O)C(=O)c1cn(Cc2ccc(F)cc2)c2cc(-c3ccccc3)ccc12, the pIC50 [1] was 4.46.
With CC(C)(C)c1ccc(Cn2cc(C(=O)C(=O)O)c3ccc(-c4ccc(OC(F)(F)F)cc4)cc32)cc1 the pIC50 [1] was under 4.30.
Molecule O=C(O)C(=O)c1cn(Cc2ccccc2)c2cccc(-c3ccc(OC(F)(F)F)cc3)c12 has a pIC50 [1] of under 4.30.
CN(C)CCSc1ccc(/C=c2\[nH]c(=O)/c(=C/c3ccccc3)[nH]c2=O)s1 showed a pIC50 [1] of 5.10.
Work on Cc1cccc(-c2ccc3c(c2)c(C(=O)C(=O)O)cn3Cc2ccc(C(C)(C)C)cc2)c1 [ALEPLASININ] yielded a pIC50 [1] of 5.07.
Work on O=C(O)C(=O)c1cn(Cc2ccccc2)c2ccc(-c3ccc(OC(F)(F)F)cc3)cc12 [TIPLASININ] yielded an Arterial occlusion (Canis familiaris [2]) of 100%, a Cmax [3] of 4950 ng/mL and a half-life [4] of 325 min. For the same molecule, the AUC [5] was about 1510 µg·h/mL, the half-life [6] was 177 min and the bioavailability [7] was 32%. For the same molecule, the Carotid flow reduction (Rattus norvegicus [8]) was 47.3%, the Cmax [9] was 2140 ng/mL and the half-life [10] was 224 min. For the same molecule, the Occlusion time (Canis familiaris [11]) was 71.6 min, the AUC at 24 h [12] was 960 ng·h/mL and the Spontaneous reperfusion (Canis familiaris [13]) was 100%. It also gave an AUC(0-inf) [14] of 20500 ng·h/mL, a Cmax [15] of 13400 ng/mL and an AUC(0-inf) [16] of 2450 ng·h/mL. It also gave an Occlusion time (Rattus norvegicus [17]) of 50.5 min, an AUC [18] of about 613 µg·h/mL and a Thrombus weight (Rattus norvegicus [19]) of 0.5 mg. The Cmax [20] was 230 ng/mL, the half-life [21] was 246 min and the Arterial occlusion (Rattus norvegicus [22]) was 25%. The Coronary flow reduction (Canis familiaris [23]) was 66%.
